Laboratory results: article PMC5607115 (ACS chemical neuroscience, 2017)
Where two headings read alike, the source gives them in different places.

Legend:
[1] = cited from earlier work
[2] = tested on: mGlu2; details: cited from earlier work
[3] = rat
[4] = tested on: PgP/Bcrp
[5] = mice
[6] = biological target: mGlu2 (Rattus norvegicus, UniProt P31421); experiment: in vitro autoradiography on rat brain sections; format: binding
[7] = liver microsomal stability; format: in vitro ADME; details: Sprague-Dawley, rat, liver microsomes
In short: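 Sprague-Dawley rat liver microsomes in PBS with compound (0.5 µL of 2 mM DMSO stock) were preincubated 5 min at 37 °C. NADPH (10 mM stock) was added, then 60 min at 37 °C. Quenched with ice-cold CH3CN, centrifuged, quantified by LC-MS/MS as % peak area 60 vs 0 min. At least triplicate; verapamil positive control.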

[8] = LogP, shake flask method; format: physicochemical; details: n-octanol/water
In short: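 Test compound (50 µL of 20 µM DMSO stock) was mixed with mutually pre-saturated n-octanol and water (475 µL each), vortexed 1 min and shaken overnight at 37 °C. Each phase was quantified by LC-MS/MS, and LogP was taken as log of the octanol/water amount ratio. Run in triplicate.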

[9] = biological target: human mGlu3 (Homo sapiens, UniProt Q14832); experiment: thallium flux GIRK functional assay, human mGlu3; format: cell-based; details: for selectivity for mGlu2 over mGlu3: thallium flux GIRK assays
human mGlu3, sequence (Q14832 23-879): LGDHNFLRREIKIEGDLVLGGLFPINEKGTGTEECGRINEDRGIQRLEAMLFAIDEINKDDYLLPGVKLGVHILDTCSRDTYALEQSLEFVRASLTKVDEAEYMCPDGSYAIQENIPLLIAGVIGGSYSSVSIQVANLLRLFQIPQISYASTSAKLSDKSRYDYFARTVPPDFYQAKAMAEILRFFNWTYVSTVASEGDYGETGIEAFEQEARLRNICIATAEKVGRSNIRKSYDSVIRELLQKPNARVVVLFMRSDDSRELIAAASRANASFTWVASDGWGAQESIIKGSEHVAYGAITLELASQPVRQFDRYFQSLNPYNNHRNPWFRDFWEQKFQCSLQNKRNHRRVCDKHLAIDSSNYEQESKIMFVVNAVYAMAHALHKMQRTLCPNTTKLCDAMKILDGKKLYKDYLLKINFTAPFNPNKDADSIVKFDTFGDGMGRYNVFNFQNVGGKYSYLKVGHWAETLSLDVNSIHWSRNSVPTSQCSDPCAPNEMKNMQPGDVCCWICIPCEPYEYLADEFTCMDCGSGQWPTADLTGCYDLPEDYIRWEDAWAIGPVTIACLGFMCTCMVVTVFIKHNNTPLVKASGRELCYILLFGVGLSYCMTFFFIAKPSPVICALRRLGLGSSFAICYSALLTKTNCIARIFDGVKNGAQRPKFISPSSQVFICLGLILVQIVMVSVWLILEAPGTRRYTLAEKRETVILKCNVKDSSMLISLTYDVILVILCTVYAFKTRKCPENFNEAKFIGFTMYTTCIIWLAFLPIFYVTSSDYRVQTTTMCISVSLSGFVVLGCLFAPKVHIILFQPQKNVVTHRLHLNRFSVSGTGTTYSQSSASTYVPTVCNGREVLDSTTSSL
In short: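 HEK cells stably co-expressing GIRK and human mGlu3 (puromycin-selected polyclonal line) were plated overnight and loaded with FluoZin2-AM (330 nM final) for 1 h at RT. Compound (0.3% DMSO final) was preincubated ~1 h at RT, then thallium buffer with a full glutamate concentration-response was added. The 5–15 s fluorescence slope, normalised to vehicle and maximal agonist, was fitted to a four-parameter logistic equation.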

[10] = pH stability in buffer solutions; format: physicochemical; details: 60 min
In short: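 A DMSO stock (0.25 µmol/mL) was diluted 50 µL into 950 µL of 20 mM buffer: phosphate pH 7.4, boric acid-KCl-NaOH pH 9.4, or sodium acetate-KCl-HCl pH 5.0. Samples were held 1 h at 37 °C, and unchanged compound was measured by reversed-phase HPLC (CH3CN/H2O + 0.1% TFA).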

[11] = biological target: human mGlu2 (Homo sapiens, UniProt Q14416); experiment: thallium flux GIRK functional assay, human mGlu2; format: cell-based
human mGlu2, sequence (Q14416 19-872): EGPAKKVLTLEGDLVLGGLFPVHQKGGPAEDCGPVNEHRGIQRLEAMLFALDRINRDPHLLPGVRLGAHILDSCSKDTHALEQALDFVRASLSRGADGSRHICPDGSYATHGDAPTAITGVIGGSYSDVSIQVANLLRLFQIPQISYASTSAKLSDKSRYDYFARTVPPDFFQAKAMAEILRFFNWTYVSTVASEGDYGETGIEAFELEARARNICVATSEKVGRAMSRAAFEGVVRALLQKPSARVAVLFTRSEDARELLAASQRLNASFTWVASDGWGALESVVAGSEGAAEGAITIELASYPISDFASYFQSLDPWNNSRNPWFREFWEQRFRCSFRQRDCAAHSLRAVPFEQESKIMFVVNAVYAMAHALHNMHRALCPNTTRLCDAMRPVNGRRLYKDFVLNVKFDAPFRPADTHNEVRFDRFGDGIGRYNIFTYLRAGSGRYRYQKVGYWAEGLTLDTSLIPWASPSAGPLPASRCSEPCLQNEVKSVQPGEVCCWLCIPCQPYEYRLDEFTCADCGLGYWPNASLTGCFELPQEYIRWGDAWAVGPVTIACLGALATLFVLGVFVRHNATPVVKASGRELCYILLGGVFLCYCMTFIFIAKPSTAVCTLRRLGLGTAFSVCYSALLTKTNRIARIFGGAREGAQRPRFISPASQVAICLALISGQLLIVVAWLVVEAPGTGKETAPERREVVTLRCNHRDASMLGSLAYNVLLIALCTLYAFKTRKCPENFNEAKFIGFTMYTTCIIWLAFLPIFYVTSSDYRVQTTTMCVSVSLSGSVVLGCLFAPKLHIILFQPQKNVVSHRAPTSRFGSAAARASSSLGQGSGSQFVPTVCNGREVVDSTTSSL

[12] = tested on: other mGlu receptors; experiment: activity towards other mGlu receptors; details: test concentration of 30 µM
[13] = PET imaging in normal rat brain; format: in vivo, Sprague-Dawley rats; details: unlabeled QCA 1 mg/kg, self-blocking
[14] = tested on: major CNS targets; experiment: GPCRome assays; format: cell-based; details: NIH PDSP

mGlu2 (Rattus norvegicus, UniProt P31421), sequence (P31421 19-872): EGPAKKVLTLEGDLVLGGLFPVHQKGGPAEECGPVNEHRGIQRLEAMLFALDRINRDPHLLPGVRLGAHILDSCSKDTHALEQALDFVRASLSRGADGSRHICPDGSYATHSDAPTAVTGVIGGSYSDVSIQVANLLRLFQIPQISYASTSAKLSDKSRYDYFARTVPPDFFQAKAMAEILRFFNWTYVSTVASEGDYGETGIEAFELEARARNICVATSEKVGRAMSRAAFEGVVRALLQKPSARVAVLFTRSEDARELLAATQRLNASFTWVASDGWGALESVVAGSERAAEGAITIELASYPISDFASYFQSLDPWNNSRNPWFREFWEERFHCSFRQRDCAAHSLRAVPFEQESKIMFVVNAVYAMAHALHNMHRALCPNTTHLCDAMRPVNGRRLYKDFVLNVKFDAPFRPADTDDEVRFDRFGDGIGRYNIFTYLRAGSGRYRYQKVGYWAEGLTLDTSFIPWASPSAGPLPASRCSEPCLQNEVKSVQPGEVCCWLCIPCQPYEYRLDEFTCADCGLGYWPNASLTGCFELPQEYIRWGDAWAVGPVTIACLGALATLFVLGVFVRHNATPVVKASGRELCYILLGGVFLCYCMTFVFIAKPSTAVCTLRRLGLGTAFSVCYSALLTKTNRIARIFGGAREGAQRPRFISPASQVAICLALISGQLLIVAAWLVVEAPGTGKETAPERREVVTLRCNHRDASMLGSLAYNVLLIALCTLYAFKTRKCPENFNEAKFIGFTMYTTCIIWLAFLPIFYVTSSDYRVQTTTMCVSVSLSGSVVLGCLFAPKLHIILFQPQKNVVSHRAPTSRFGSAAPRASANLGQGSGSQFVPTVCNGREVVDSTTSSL

| remaining at 1 h, 2 µM [7] | logP [8] | pH stability, percent remaining of the parent molecule ([10]; pH 5.0, 37 °C) | pH stability, percent remaining of the parent molecule ([10]; pH 7.4, 37 °C) | pH stability, percent remaining of the parent molecule ([10]; pH 9.4, 37 °C) | IC50 [11] | Compound | selectivity for mGlu2 over mGlu3 [9] | other results |
| --- | --- | --- | --- | --- | --- | --- | --- | --- |
|  |  |  |  |  |  | [11CH3]Oc1ccc(C2CCN(c3ccn(CC4CC4)c(=O)c3C#N)CC2)cc1 [[^11C]CMDC, 1-(cyclopropylmethyl)-4-(4-[^11C]methoxyphenyl)-piperidin-1-yl-2-oxo-1,2-dihydropyridine-3-carbonitrile] |  | peak brain uptake [1]: ca. 0.6 SUV |
|  |  |  |  |  |  | [11CH3]Oc1c(F)ccc(F)c1C1CCN(c2ccn3c(CC4CC4)nnc3c2Cl)CC1 [compound 2] |  | mGlu2 selectivity over the other mGlu receptors [2]: greater than 350 fold |
|  |  |  |  |  |  | [11CH3]Oc1ccc(-c2cc(C(N)=O)nc3cc(CN4C(=O)CCC4=O)ccc23)c(F)c1 [[^11C]QCA, 7-((2,5-dioxopyrrolidin-1-yl)methyl)-4-(2-fluoro-4-[^11C]methoxyphenyl) quinoline-2-carboxamide] |  | unchanged [11C]QCA in brain homogenates ([3]; 5 min post injection): 78%; unchanged [11C]QCA in plasma ([3]; 5 min post injection): 93%; unchanged [11C]QCA in brain homogenates ([3]; 20 min post injection): 41%; unchanged [11C]QCA in plasma ([3]; 20 min post injection): 88%; unchanged [11C]QCA in brain homogenates ([3]; 60 min post injection): 34%; unchanged [11C]QCA in plasma ([3]; 60 min post injection): 79%; peak brain uptake in whole brain ([4]; PgP/Bcrp knockout mice): ca. 0.8 SUV; increase of whole brain uptake in PgP/Bcrp knockout vs wild-type mice ([4]; calculated based on area under curve): 130%; peak brain uptake in whole brain ([4]; wild-type mice): ca. 0.3 SUV; uptake in heart, lungs, liver, pancreas, kidneys and small intestine ([5]; 1 min post injection): > 3 % ID/g; brain uptake, peak value ([5]; at 1 min post injection): 0.42 % ID/g; in vitro specific binding to mGlu2 [6]: moderate-to-high level of in vitro specific binding |
| 70.1% | 1.75 | 98.5% | 53.6% | 59.0% | 130 ± 10 nM | NC(=O)c1cc(-c2ccc(OCCF)cc2F)c2ccc(CN3C(=O)CCC3=O)cc2n1 [FEQCA, 7-((2,5-dioxopyrrolidin-1-yl)methyl)-4-(2-fluoro-4-(2-fluoroethoxy)phenyl)quinoline-2-carboxamide] | excellent selectivity for mGlu2 over mGlu3 |  |
| 64.4% | 1.27 | 97.9% | 50.9% | 46.7% |  | COc1ccc(-c2cc(C(N)=O)nc3cc(CN4C(=O)CCC4=O)ccc23)c(F)c1 [QCA, 7-((2,5-dioxopyrrolidin-1-yl)methyl)-4-(2-fluoro-4-methoxyphenyl)quinoline-2-carboxamide] |  | activity towards other mGlu receptors [12]: inactive; effect on glutamate potency or glutamate maximal response (Schild analysis) ([9]; mGlu3, 41 nM-30 µM QCA): no effect; effect of pretreatment on [11C]QCA brain uptake [13]: failed to show significant reduction of brain uptake; interaction with major CNS targets [14]: no significant interaction |
| 64.6% | 1.99 | 91.5% | 72.5% | 76.3% | 1080 ± 1300 nM | NC(=O)c1cc(-c2ccc(OCCCF)cc2F)c2ccc(CN3C(=O)CCC3=O)cc2n1 [FPQCA, 7-((2,5-dioxopyrrolidin-1-yl)methyl)-4-(2-fluoro-4-(3-fluoropropoxy)phenyl)quinoline-2-carboxamide] | excellent selectivity for mGlu2 over mGlu3 |  |
